# tolC growth inh: E. coli tolC mutant growth inhibition; E. coli BW25113 tolC mutant growth, OD615; growth inhibition, % at 10 µM (by protocol); 65,000 compounds, 2.2% hits; AID 573;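 active means growth inhibition at or above a cutoff equal to the mean over every tested compound plus 3 SD, cut at about 60% in these data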;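 further: growth measured after 20 h incubation at 37 °C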
#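 System: E. coli ΔtolC::kan strain BW25113; Buffer or medium: LB broth supplemented with 50 µg/mL kanamycin; Compound: 10 µM final, single dose; Incubation: bacterial growth with compound for 20 h at 37 °C; Signal: A615 absorbance measurement; Evaluation: growth inhibition in percent.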
# PostGolgi yeast: growth inhibition of a yeast mutant, post-Golgi transport screen | post-Golgi transport phenotypic cell assay | inhibition, % at 10 µM | 98,000 compounds, 0.9% hits | AID 739;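 further: yeast cells grown in 1536-well plates; yeast grown about 18 h at 30C before absorbance read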
# HER2 expr 66K: inhibitors of human Her2 kinase expression; P04626; SKBR-3 HER2 protein level, AlphaScreen, 18-24 h; hits give low values; HER2 level % of control, % at 10 µM; 65,000 compounds, 0.69% hits; AID 645;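 active means HER2 level under 5% of the carrier-only control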;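 further: 100% = DMSO carrier and 0% = 500 nM PU-H71 HSP90 inhibitor; lower value means stronger loss of Her2 protein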
# Target sequence (P04626 whole entry, looked up): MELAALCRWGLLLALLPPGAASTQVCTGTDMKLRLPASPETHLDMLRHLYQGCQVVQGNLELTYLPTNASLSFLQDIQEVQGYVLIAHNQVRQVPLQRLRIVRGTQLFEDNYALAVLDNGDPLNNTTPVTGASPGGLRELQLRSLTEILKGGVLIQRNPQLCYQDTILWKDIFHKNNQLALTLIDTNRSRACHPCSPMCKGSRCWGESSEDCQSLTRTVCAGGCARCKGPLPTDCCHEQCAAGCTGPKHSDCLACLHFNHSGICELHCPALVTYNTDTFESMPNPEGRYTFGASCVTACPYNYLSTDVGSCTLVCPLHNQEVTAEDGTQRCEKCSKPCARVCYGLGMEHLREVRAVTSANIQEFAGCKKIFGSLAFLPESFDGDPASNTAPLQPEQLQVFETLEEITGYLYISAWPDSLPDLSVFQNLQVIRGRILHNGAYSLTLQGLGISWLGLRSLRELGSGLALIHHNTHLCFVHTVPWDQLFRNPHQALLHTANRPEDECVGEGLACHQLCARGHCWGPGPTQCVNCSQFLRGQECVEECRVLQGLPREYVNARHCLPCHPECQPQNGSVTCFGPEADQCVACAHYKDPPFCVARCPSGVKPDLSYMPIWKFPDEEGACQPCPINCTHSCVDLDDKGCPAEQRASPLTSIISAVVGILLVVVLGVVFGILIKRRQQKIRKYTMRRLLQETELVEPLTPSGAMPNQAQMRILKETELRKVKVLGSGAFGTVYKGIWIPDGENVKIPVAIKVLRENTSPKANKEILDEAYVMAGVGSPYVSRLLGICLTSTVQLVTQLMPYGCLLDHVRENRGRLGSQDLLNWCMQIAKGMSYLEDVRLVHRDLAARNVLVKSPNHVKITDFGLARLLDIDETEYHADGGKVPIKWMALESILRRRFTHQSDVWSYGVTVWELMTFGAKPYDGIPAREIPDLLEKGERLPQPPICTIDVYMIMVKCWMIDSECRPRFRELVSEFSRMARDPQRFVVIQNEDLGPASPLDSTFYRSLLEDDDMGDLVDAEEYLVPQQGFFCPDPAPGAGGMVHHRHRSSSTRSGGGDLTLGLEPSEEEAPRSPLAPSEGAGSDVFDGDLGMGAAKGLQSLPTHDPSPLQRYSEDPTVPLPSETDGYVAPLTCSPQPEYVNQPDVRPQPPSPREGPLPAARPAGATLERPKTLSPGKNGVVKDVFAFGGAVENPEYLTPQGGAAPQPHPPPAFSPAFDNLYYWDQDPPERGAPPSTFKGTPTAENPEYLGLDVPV
# PostGolgi ctrl: inhibits growth of the yeast control strain; efflux-deficient yeast background strain, growth absorbance A615, 16 h; inhibition, % at 10 µM; 98,000 compounds, 5% hits; AID 738
# E coli WT exp: growth inhibitors of E. coli BW25113 wild type. OD600 absorbance. growth inhibition, % at 100 µM. 98,000 compounds, 0.15% hits. AID 710;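 active means growth inhibition above about 50% at one test dose, limit read from the data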;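 further: growth measured after 20 h incubation at 37 °C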
# * hit, by the source's call; . = no result given. This is a sample that favours compounds with a hit; in the whole collection about 6.6% have one here. Unless noted, no stated cut-off is given here; in the data, active means inhibition above about 30%; inactive means the rest.
SMILES,tolC growth inh,PostGolgi yeast,HER2 expr 66K,PostGolgi ctrl,E coli WT exp
COc1cccc(C2/C(=C(/O)c3cnn(-c4ccccc4)c3C)C(=O)C(=O)N2CCN(C)C)c1 (configuration not stated),-14,-2,98,-2,4
Cc1nn(-c2ccccc2)c2sc(C(=O)N3CCCCC3)cc12,0,-1,78,23,-6
c1cncc(CNc2c3c(nc4nnnn24)CCCC3)c1,6,-5,164,-3,-12
Cc1ccc2c(c1)c1ncnc(N3CCN(c4ccccc4)CC3)c1n2C,64*,17,90,53*,-8
CC1(C)Cc2c(sc3nc(SCC(=O)NCc4ccco4)n(-c4ccccc4)c(=O)c23)CS1,0,-2,98,1,-7
Cc1ccc2c(c1)c1ncnc(N3CCOCC3)c1n2C,12,20,75,36*,-2
CC(Sc1n[nH]c(N)n1)c1nc2scc(-c3cccs3)c2c(=O)[nH]1 (configuration not stated),.,-4,.,3,-3
CC(=O)c1cc(OC(=O)c2ccncc2)ccc1OC(=O)c1ccncc1,-18,5,170,5,-2
Cc1ccc(Nc2nc(N)nc(CN3CCN(c4ccccc4)CC3)n2)cc1Cl,77*,16,34,30*,-1
CCSc1nnc(Cc2cc(=O)[nH]c(=O)[nH]2)n1-c1cc(C)ccc1C,-5,-6,81,30*,1
CCS(=O)(=O)N1Cc2ccccc2CC1C(=O)NCC12CC3CC(CC(C3)C1)C2 (configuration not stated),.,3,.,25,2
COc1cccc(-n2c(SCC(=O)O)nnc2-c2cccnc2)c1,-14,12,-18*,-7,5
CCC(C)(C)n1nnnc1C(CC(C)C)N1CCC(C(N)=O)CC1 (configuration not stated),-6,-2,81,12,-1
CC(C)(C)n1nnnc1C(c1cccs1)N1CCCc2ccccc21 (configuration not stated),82*,18,82,21,-3
CN(C(=S)Nc1ccc(F)cc1)C1(c2ccccc2Cl)CCCCC1=O (configuration not stated),.,9,.,36*,-8
O=C(Nc1ccccc1N1CCN(C(=O)c2ccccc2)CC1)c1cc(Br)ccc1Cl,.,8,.,31*,-8
Clc1ccc(-n2nnnc2Sc2ncnc3sccc23)cc1,1,.,-11*,.,.
COc1ccccc1CNC(=O)c1cc2c(s1)CS(=O)(=O)C2,-3,5,99,8,-2
O=C(NCCNc1ccc([N+](=O)[O-])cc1)c1ccccc1Br,.,0,.,0,3
Cc1cc(=O)oc2c1ccc1oc(/C(=N/O)c3ccccc3)c(C)c12,63*,16,37,35*,23
O=C(CSc1ccc2ccccc2c1)Nc1ccncc1,.,103*,.,92*,8
COc1cc2c(cc1OC)CN(c1ccc(-c3ccccc3OC)nn1)CC2,39,4,-3.7*,5,-12
COc1ccc(CNC(=O)c2cc(-c3ccco3)on2)cc1,-23,0,82,-6,-8
Cc1noc(C)c1C(=O)N1CCc2ccccc2C1,-7,-2,-16*,-6,-9
COC(=O)c1cn(NC(=O)c2cccc(OC)c2)c(=O)c2ccccc12,.,2,.,-1,2
SMILES,tolC growth inh,PostGolgi yeast,HER2 expr 66K,PostGolgi ctrl,E coli WT exp
CCCCc1nc(NCCN2CCOCC2)c(C#N)c2c1COC(C)(C)C2,16,15,101,102*,6
Oc1ccc(N=Cc2ccc(-c3cccs3)s2)cc1,-2,-4,-22*,0,-1
CCOCCCNS(=O)(=O)c1cc(Br)cc2c1N(C(=O)C1CC1)CC2,14,3,109,6,5
O=C(NCc1ccco1)c1nnc(Cc2ccc(F)cc2)o1,-6,-5,89,-2,6
COc1ccccc1N1CCN(C(=O)C2c3ccccc3Oc3ccccc32)CC1,15,17,33,42*,-2
O=C(NCCCN1CCN(c2ccccc2F)CC1)C1CCC(=O)N1C1CCCC1 (configuration not stated),-15,.,70,.,.
O=C(NCC1CCCO1)c1sc(=S)n2c1[nH]c(=O)c1ccc(C(=O)N3CCCCC3)cc12 (configuration not stated),67*,-1,96,2,-9
Cc1nn(-c2nc3ccccc3n2Cc2ccccc2)c2c1C(=O)CC(C)(C)C2,91*,-11,81,26,-17
C=C(C)CSc1nnc(-c2ccccc2)n1N,-6,18,96,-1,4
COc1ccc(S(=O)(=O)NCc2ccc(C(=O)O)cc2)cc1,-8,.,96,.,.
CCOC(=O)c1c(C)[nH]c(C(=O)COC(=O)c2ccc(N3CCCC3=O)cc2)c1C,-11,-6,114,-4,-1
O=C(CSc1nccc(-c2ccc(Br)cc2)n1)NCCc1ccccc1,.,29,.,11,-3
CN(C)S(=O)(=O)N(CC(=O)N(Cc1ccccc1)Cc1ccccc1)c1ccccc1,.,-6,.,34*,-4
CCOC(=O)c1cccnc1SCc1cc(=O)n2ccccc2n1,0,63*,83,28,4
COc1ccc(Cl)cc1C(=O)Nc1ccccc1N1CCN(C(=O)C(C)C)CC1,11,11,70,54*,-11
CCS(=O)(=O)N1Cc2ccccc2CC1C(=O)NC(C)C12CC3CC(CC(C3)C1)C2 (configuration not stated),.,4,.,36*,-5
Cc1cc(NC(=O)c2cncc(Br)c2)n(-c2ccccn2)n1,-19,5,78,4,-2
Cc1ccc2cc(C=C(C#N)C#N)c(N3CCCCC3)nc2c1,.,-3,.,36*,1
O=C(NCc1ccc2c(c1)OCO2)C1CCCN(S(=O)(=O)c2cccnc2)C1 (configuration not stated),-10,0,92,22,3
NC(=O)c1ccsc1NC(=O)c1cccs1,3,.,95,.,.
N#C/C(=N\Nc1cccc(Cl)c1)C(=O)c1ccccc1,.,11,.,84*,0
Cc1oc(-c2ccccc2)cc1C(=O)Nc1cccc2ccccc12,.,-8,.,30*,-10
CCOC(=O)C1=C(C)N=c2s/c(=C\c3ccncc3)c(=O)n2C1c1ccc2c(c1)OCO2 (configuration not stated),21,-1,-75*,30,-6
COc1ccc(CCN2CC(C(=O)NCc3ccco3)CC2=O)cc1OC (configuration not stated),.,-11,.,33*,10
CCOc1ccccc1NC1c2ccccc2C(=O)N1c1cccnc1 (configuration not stated),-3,4,92,10,-3
SMILES,tolC growth inh,PostGolgi yeast,HER2 expr 66K,PostGolgi ctrl,E coli WT exp
c1ccc(CCNc2ncnc3c2cnn3-c2ccccc2)cc1,73*,.,77,.,.
O=C(c1ccc(C(F)(F)F)cc1)c1c[nH]c(C(=O)NCCCn2ccnc2)c1,.,-2,.,7,8
CC(=O)Oc1ccc2ccccc2c1C(NC(=O)Cc1ccccc1)c1ccccc1Cl (configuration not stated),.,3,.,15,-9
CCOC(=O)N1CCN(C(=O)CSCc2nc(-c3ccccc3F)oc2C)CC1,-1,-4,102,8,1
COc1ccc(OC)c(C2SCCN2S(=O)(=O)c2cccc(C(F)(F)F)c2)c1 (configuration not stated),45,-2,91,16,-24
COc1cccc(-c2csc(N3CCN(C(=S)Nc4cccc(Cl)c4)CC3)n2)c1,.,-6,.,2,-2
C=CCN1C(=O)C(Cc2ccccc2)S/C1=N/N=C/c1cccs1 (configuration not stated),.,-7,.,38*,-12
Oc1ccccc1-c1cc(-c2ccco2)[nH]n1,.,1,.,30*,17
COc1ccc(-c2csc(NC(=O)C3CCCCN3S(=O)(=O)c3ccccc3)n2)cc1 (configuration not stated),.,6,.,52*,-14

# Source: PubChem BioAssay (SRMLSC)
